Reference: article PMC5538437 (Genes & Development, 2017)
Where a chain is given by its changes, count along the chain named. Names and notes keep the numbering of the source.

B1: GYF1 NC*: GYF1 L60D, F65D, V68D; non-canonical mutant (protein, UniProt O75420 1-1035, looked up, variant L60D F65D V68D)
GRB10-interacting GYF protein …: MAAETLNFGPEWLRALSGGGSVASPPPSPAMPKYKLADYRYGREEMLALYVKENKVPEEDQDKEDAADLQDEPLQPLALEPLTEEEQRNFSLSVNSVAVLRLMGKGAGPPLAGTSRGRGSTRSRGRGRGDSCFYQRSIEEGDGAFGRSPREIQRSQSWDDRGERRFEKSARRDGARCGFEEGGAGPRKEHARSDSENWRSLREEQEEEEEGSWRLGAGPRRDGDRWRSASPDGGPRSAGWREHGERRRKFEFDLRGDRGGCGEEEGRGGGGSSHLRRCRAPEGFEEDKDGLPEWCLDDEDEEMGTFDASGAFLPLKKGPKEPIPEEQELDFQGLEEEEEPSEGLEEEGPEAGGKELTPLPPQEEKSSSPSPLPTLGPLWGTNGDGDETAEKEPPAAEDDIRGIQLSPGVGSSAGPPGDLEDDEGLKHLQQEAEKLVASLQDSSLEEEQFTAAMQTQGLRHSAAATALPLSHGAARKWFYKDPQGEIQGPFTTQEMAEWFQAGYFSMSLLVKRGCDEGFQPLGEVIKMWGRVPFAPGPSPPPLLGNMDQERLKKQQELAAAALYQQLQHQQFLQLVSSRQLPQCALREKAALGDLTPPPPPPPQQQQQQLTAFLQQLQALKPPRGGDQNLLPTMSRSLSVPDSGRLWDVHTSASSQSGGEASLWDIPINSSTQGPILEQLQLQHKFQERREVELRAKREEEERKRREEKRRQQQQEEQKRRQEEEELFRRKHVRQQELLLKLLQQQQAVPVPPAPSSPPPLWAGLAKQGLSMKTLLELQLEGERQLHKQPPPREPARAQAPNHRVQLGGLGTAPLNQWVSEAGPLWGGPDKSGGGSSGLGLWEDTPKSGGSLVRGLGLKNSRSSPSLSDSYSHLSGRPIRKKTEEEEKLLKLLQGIPRPQDGFTQWCEQMLHTLSATGSLDVPMAVAILKEVESPYDVHDYIRSCLGDTLEAKEFAKQFLERRAKQKASQQRQQQQEAWLSSASLQTAFQANHSTKLGPGEGSKAKRRALMLHSDPSILGYSLHGSSGEIESVDDY
B2: GYF1 A1*: GYF1 P76D, L77A; auxiliary site 1 mutant (protein, UniProt O75420 1-1035, looked up, variant P76D L77A)
GRB10-interacting GYF protein …: B1 GRB10-interacting GYF protein … with D60L, D65F, D68V, P76D, L77A
B3: GYF2 NC*: GYF2 L62D, F67D, I70D; non-canonical mutant (protein, UniProt Q6Y7W6 2-1299, looked up, variant L62D F67D I70D)
GRB10-interacting GYF protein …: AAETQTLNFGPEWLRALSSGGSITSPPLSPALPKYKLADYRYGREEMLALFLKDNKIPSDDLDKEDLPDLQEEPLPPLALVPFTEEEQRNFSMSVNSAAVLRLTGRGGGGTVVGAPRGRSSSRGRGRGRGECGFYQRSFDEVEGVFGRGGGREMHRSQSWEERGDRRFEKPGRKDVGRPNFEEGGPTSVGRKHEFIRSESENWRIFREEQNGEDEDGGWRLAGSRRDGERWRPHSPDGPRSAGWREHMERRRRFEFDFRDRDDERGYRRVRSGSGSIDDDRDSLPEWCLEDAEEEMGTFDSSGAFLSLKKVQKEPIPEEQEMDFRPVDEGEECSDSEGSHNEEAKEPDKTNKKEGEKTDRVGVEASEETPQTSSSSARPGTPSDHQSQEASQFERKDEPKTEQTEKAEEETRMENSLPAKVPSRGDEMVADVQQPLSQIPSDTASPLLILPPPVPNPSPTLRPVETPVVGAPGMGSVSTEPDDEEGLKHLEQQAEKMVAYLQDSALDDERLASKLQEHRAKGVSIPLMHEAMQKWYYKDPQGEIQGPFNNQEMAEWFQAGYFTMSLLVKRACDESFQPLGDIMKMWGRVPFSPGPAPPPHMGELDQERLTRQQELTALYQMQHLQYQQFLIQQQYAQVLAQQQKAALSSQQQQQLALLLQQFQTLKMRISDQNIIPSVTRSVSVPDTGSIWELQPTASQPTVWEGGSVWDLPLDTTTPGPALEQLQQLEKAKAAKLEQERREAEMRAKREEEERKRQEELRRQQEEILRRQQEEERKRREEEELARRKQEEALRRQREQEIALRRQREEEERQQQEEALRRLEERRREEEERRKQEELLRKQEEEAAKWAREEEEAQRRLEENRLRMEEEAARLRHEEEERKRKELEVQRQKELMRQRQQQQEALRRLQQQQQQQQLAQMKLPSSSTWGQQSNTTACQSQATLSLAEIQKLEEERERQLREEQRRQQRELMKALQQQQQQQQQKLSGWGNVSKPSGTTKSLLEIQQEEARQMQKQQQQQQQHQQPNRARNNTHSNLHTSIGNSVWGSINTGPPNQWASDLVSSIWSNADTKNSNMGFWDDAVKEVGPRNSTNKNKNNASLSKSVGVSNRQNKKVEEEEKLLKLFQGVNKAQDGFTQWCEQMLHALNTANNLDVPTFVSFLKEVESPYEVHDYIRAYLGDTSEAKEFAKQFLERRAKQKANQQRQQQQLPQQQQQQPPQQPPQQPQQQDSVWGMNHSTLHSVFQTNQSNNQQSNFEAVQSGKKKKKQKMVRADPSLLGFSVNASSERLNMGEIETLDDY
B4: GYF2 A1*: GYF2 P78D, L79A; auxiliary site 1 mutant (protein, UniProt Q6Y7W6 2-1299, looked up, variant P78D L79A)
GRB10-interacting GYF protein …: B3 GRB10-interacting GYF protein … with D61L, D66F, D69I, P77D, L78A

Test system: 4EHP
Assay: Pull-down / coimmunoprecipitation with 4EHP in HEK293T cell lysates
Type: binding, human
Conditions: HEK293T cells, GFP-tagged protein and V5-SBP-4EHP, Western blot
How it was run: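 Streptavidin-bead pull-down from RNase A-treated HEK293T lysates of cells expressing V5-SBP-tagged 4EHP or eIF4E (wild type or mutants). Co-bound endogenous GYF2, 4E-T and 4E-BP1 were probed; for 4EHP, co-expressed GFP-4E-BP1 was also probed, with V5-SBP-MBP as negative control. Inputs and bound fractions were analysed by Western blot with anti-V5, anti-GFP, anti-GYF2 and other antibodies, using ECL detection.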

Molecule	interaction with 4EHP in cells, overexpressed binding partner
4E-BP1 C: 4E-BP1 Y54A, L59A; canonical motif mutant	abolished its interaction with 4EHP
B1	did not affect binding to overexpressed 4EHP in human cells
B2	did not affect binding to overexpressed 4EHP in human cells
B3	did not affect binding to overexpressed 4EHP in human cells
B4	did not affect binding to overexpressed 4EHP in human cells
